We go through 1 compound from ChEMBL document CHEMBL1141128, “Structure-activity relationship study on a simple cationic peptide motif for cellular delivery of antisense peptide nucleic acid” (J Med Chem, 2005).

Some results are limits rather than exact numbers.

For data set [1], the system named is CD40 mRNA. Description: […] CD40 expression in BCL1 cells treated with 1 uM peptide nucleic acid (PNA)conjugate; n=3. In kind it is functional, cell-based. The settings on record: Mus musculus. The method, boiled down: (§1)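 Mouse BCL1 cells in DMEM with 10% FBS, given conjugate at 1, 3 or 10 μM by free uptake (no transfection agent) for 3 days. Cells trypsinised and stained 1 h with FITC anti-CD40 (HM40-3) or isotype control, then surface CD40 read by flow cytometry. Results are % untreated control, mean ± SD, n = 3.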

In data set [2] the test system is CD40 mRNA. The data set is described as follows: […] CD40 expression in BCL1 cells treated with 3 uM peptide nucleic acid (PNA)conjugate; n=3. The format is functional, cell-based. The note with it: Mus musculus. An outline of the steps:
as §1

For data set [3], the system named is CD40 mRNA. Description: […] CD40 expression in BCL1 cells treated with 10 uM peptide nucleic acid (PNA)conjugate; n=3. The format is functional, cell-based. The note with it: Mus musculus. An outline of the steps: as §1
In another data set the test system is BCL1. The data set is described as follows: Inhibitory concentration against BCL1 cell proliferation in WST-1 assay; Range 10-20. The format is functional, Mus musculus. The method, boiled down:
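BCL1 cells, 2000 per well, grown in DMEM with 10% FBS at 37 °C and 5% CO2. Exposed to conjugate for 3 days, then viable cells read by WST-1 absorbance at 450 nm. Value is the concentration at which absorbance fell below 50% of untreated control; triplicates.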

Data set [4] in a line: Half-life of the conjugate when treated with 10% foetal bovine serum for enzymatic stability. The format is ADME, Bos taurus. The note with it: cattle. The method, boiled down:
(§2)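 Conjugates at 20 μM in 10% FBS RPMI 1640 medium or 25% mouse serum (Hepes-stabilised, diluted in PBS, pH 7.1–7.4), incubated at 37 °C. Sampled to 168 h (FBS) or 48 h (serum); proteins precipitated with 10% DCA, PNA 6mer internal standard added. Analysed by C3 RP-HPLC at 60 °C; t1/2 from normalised full-length peak area versus time.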

The nature of data set [5]: Half-life of the conjugate when treated with 25% murine serum for enzymatic stability; No degradation observed within the period of time indicated. The settings on record: mouse. In kind it is ADME. An outline of the steps:
as §2

What is called IC50 is the point on the concentration scale where inhibition reaches its midpoint. High values mean a need for much substance, low ones inhibition by little substance. What is called half-life is the time in which the quantity being followed falls by half. Read a high half-life as slow loss. Consider `NCCCC[C@@H](C=O)NC(=O)[C@@H](CCCCN)NC(=O)[C@@H](CCCCN)NC(=O)[C@@H](CCCCN)NC(=O)[C@@H](CCCCN)NC(=O)[C@@H](CCCCN)NC(=O)[C@@H](CCCCN)NC(=O)[C@@H](CCCCN)NC(=O)[C@H](N)CCCCN`, for which the UTC worked out at 97% in the data set with CD40 mRNA [1], 81% with CD40 mRNA [2] and 54% in the data set with CD40 mRNA [3]. In the data set on BCL1, this compound gave an IC50 of 20 µM. Further, the half-life in data set [4] was more than 168 h; in data set [5], more than 48 h.
